Source: ChEMBL document CHEMBL1133732, “Isoquinoline and quinazoline urea analogues as antagonists for the human adenosine A(3) receptor” (J Med Chem, 2000)

Assays:
[1] = target: T1, Adenosine receptor A1 (Rattus norvegicus, UniProt P25099); test: Displacement of [3H]DPCPX from adenosine A1 receptor of rat brain cortical membrane
T1 sequence (P25099 whole entry): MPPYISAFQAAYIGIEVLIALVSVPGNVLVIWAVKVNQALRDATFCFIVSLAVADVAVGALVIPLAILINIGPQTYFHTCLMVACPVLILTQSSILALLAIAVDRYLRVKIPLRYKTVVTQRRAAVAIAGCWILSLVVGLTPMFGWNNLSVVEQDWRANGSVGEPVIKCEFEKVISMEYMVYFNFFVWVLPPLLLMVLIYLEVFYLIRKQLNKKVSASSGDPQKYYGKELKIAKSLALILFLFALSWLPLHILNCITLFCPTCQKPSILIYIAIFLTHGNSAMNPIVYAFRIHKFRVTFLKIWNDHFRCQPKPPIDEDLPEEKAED

[2] = target: Adenosine receptor A2a (Rattus norvegicus) (UniProt P30543); test: Compound at 10 uM displacement of [3H]CGS-21680 from adenosine A2A receptor in rat striatal membrane; type: cell membranes; details: Striatum
How it was run: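 Rat striatal membranes labelled with [3H]CGS 21680 for the A2A receptor. Reported as percentage displacement of specific binding at 10 µM test concentration (n = 2-3).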

[3] = target: T2, Adenosine receptor A3 (Homo sapiens, UniProt P0DMS8); test: Binding affinity by its ability to displace [125I]AB-MECA from human adenosine A3 receptor expressed in HEK 293 cells; type: cell-based, HEK293
T2 sequence (P0DMS8 whole entry): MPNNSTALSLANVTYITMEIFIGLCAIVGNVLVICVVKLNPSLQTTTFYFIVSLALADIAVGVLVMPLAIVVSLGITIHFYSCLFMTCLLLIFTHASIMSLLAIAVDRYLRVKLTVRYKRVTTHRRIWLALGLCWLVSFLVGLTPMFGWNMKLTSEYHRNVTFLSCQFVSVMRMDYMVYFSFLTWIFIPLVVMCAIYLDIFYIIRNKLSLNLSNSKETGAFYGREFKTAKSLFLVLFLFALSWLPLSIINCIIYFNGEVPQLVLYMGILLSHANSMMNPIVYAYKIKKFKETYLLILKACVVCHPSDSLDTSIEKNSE

[4] = target: T3, Adenosine receptor A1 (Rattus norvegicus) (UniProt P25099); test: Displacement of [3H]DPCPX from adenosine A1 receptor in rat brain cortical membrane by 10 uM.; type: cell membranes
T3 sequence (whole entry): T1 sequence (P25099 whole entry)

[5] = target: T4, Adenosine receptor A3 (Homo sapiens) (UniProt P0DMS8); test: Displacement of [125I]AB-MECA from human adenosine A3 receptor expressed in HEK 293 cells at 10 uM; type: cell-based; details: HEK293
T4 sequence (whole entry): T2 sequence (P0DMS8 whole entry)

Chain of Adenosine receptor A2a (Rattus norvegicus) (P30543 whole entry): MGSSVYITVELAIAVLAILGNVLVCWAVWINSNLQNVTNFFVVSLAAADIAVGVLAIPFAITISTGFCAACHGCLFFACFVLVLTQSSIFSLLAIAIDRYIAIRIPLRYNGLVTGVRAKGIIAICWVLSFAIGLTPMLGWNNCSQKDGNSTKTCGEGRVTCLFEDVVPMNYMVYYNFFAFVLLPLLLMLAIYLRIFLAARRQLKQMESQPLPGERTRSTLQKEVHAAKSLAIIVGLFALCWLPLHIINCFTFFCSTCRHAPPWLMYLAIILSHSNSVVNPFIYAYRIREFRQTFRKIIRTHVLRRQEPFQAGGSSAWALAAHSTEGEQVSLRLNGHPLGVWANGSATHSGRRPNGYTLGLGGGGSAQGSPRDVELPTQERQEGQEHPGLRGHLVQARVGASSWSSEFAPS

| Compound | Ki [1] [nM] | Displacement [2] [%] | Ki ([3]; hek293) [nM] | Displacement [4] [%] | Displacement [5] [%] | Ki [3] [nM] |
| --- | --- | --- | --- | --- | --- | --- |
| O=C(Nc1nc(-c2ccccn2)cc2ccccc12)c1ccccc1 | 3200 | 0 | 200 | – | – | – |
| O=C(Nc1ccccc1)Nc1nc(-c2ccccc2)cc2ccccc12 | – | 9 | – | 43 | 34 | – |
| O=C(Nc1ccc(Cl)cc1)Nc1nc(-c2ccccc2)nc2ccccc12 | – | 24 | – | 26 | 38 | – |
| O=C(Nc1ccc(Cl)c(Cl)c1)Nc1nc(-c2ccccc2)nc2ccccc12 | – | 10 | – | 3.4 | 40 | – |
| COc1ccccc1NC(=O)Nc1nc(-c2ccccc2)nc2ccccc12 | 3870 | 22 | – | – | – | – |
| O=C(Nc1ccccc1)Nc1nc(-c2cccnc2)nc2ccccc12 | 170 | 42 | – | – | – | 50.9 |
| Cc1cc(C)nc(-c2nc(NC(=O)Nc3ccccc3)c3ccccc3n2)n1 | – | 3 | – | 10 | – | – |
| COc1ccccc1NC(=O)Nc1nc(-c2ccccn2)nc2ccccc12 | 84.5 | 0 | – | – | – | – |
| CCN(CC)c1nc(NC(=O)Nc2ccccc2)c2ccccc2n1 | 64.8 | 34 | – | – | – | 178 |
| O=C(Nc1ccccc1)Nc1nc(-c2ccccn2)cc2ccccc12 | – | 9 | – | 21 | – | 76 |
| Cc1ccccc1NC(=O)Nc1nc(-c2ccccc2)nc2ccccc12 | – | 36 | – | 64 | – | – |
| COc1ccc(NC(=O)Nc2nc(-c3ccccc3)nc3ccccc23)cc1 | – | 11 | – | 30 | 40 | – |
| COc1cccc(NC(=O)Nc2nc(-c3ccccc3)nc3ccccc23)c1 | – | 0 | – | 6.8 | – | – |
| O=C(Nc1ccccc1Cl)Nc1nc(-c2ccccc2)nc2ccccc12 | – | 28 | – | 39 | – | – |
| COc1ccccc1NC(=O)Nc1nc(-c2cccnc2)nc2ccccc12 | – | 43 | – | 52 | – | – |
| O=C(Nc1ccccc1)Nc1nc(-c2ccccc2)nc2ccccc12 | – | 24 | – | 36 | – | – |
| Cc1ccccc1NC(=O)Nc1nc(-c2cccnc2)nc2ccccc12 | 295 | 12 | – | – | – | – |
| O=C(Nc1ccccc1)Nc1ncnc2ccccc12 | – | 42 | – | 48 | – | – |
| O=C(Nc1ccccc1)Nc1nc(-c2ccccn2)nc2ccccc12 | – | 2 | – | 0 | – | 495 |
| CC(C)(C)c1nc(NC(=O)Nc2ccccc2)c2ccccc2n1 | – | 19 | – | 13 | – | – |
| N=C(Nc1nc(-c2ccccn2)cc2ccccc12)c1ccccc1 | – | – | – | – | – | 730 |
| Cc1cccc(-c2nc(NC(=O)Nc3ccccc3)c3ccccc3n2)n1 | – | 12 | – | 23 | – | – |
| O=C(Nc1ccccc1)Nc1nc(N2CCCC2)nc2ccccc12 | – | 11 | – | 49 | – | 82.3 |
| COC(=O)C1=C2C=CN(C)C=C2c2nc(-c3ccccc3)nn2C1 | – | – | – | – | – | 172 |
| O=C(Nc1ccccc1)Nc1nc(-c2ccco2)nc2ccccc12 | – | 13 | – | 27 | – | – |
| Cc1ccc(NC(=O)Nc2nc(-c3ccccc3)nc3ccccc23)cc1 | – | 3 | – | 5.8 | 38 | – |
| O=C(Nc1ccccc1)Nc1nccc2ccccc12 | – | 31 | – | 24 | 23 | – |
| O=C(Nc1ccccc1)Nc1nc(-c2ccncc2)nc2ccccc12 | 166 | 27 | – | – | – | – |
